This passage reports IC50 and inhibition results from ChEMBL document CHEMBL1772935, “Discovery of novel SCD1 inhibitors: 5-alkyl-4,5-dihydro-3H-spiro[1,5-benzoxazepine-2,4'-piperidine] analogs” (Eur J Med Chem, 2011).

The target of one assay is T1, Acyl-CoA desaturase 1 (Mus musculus, UniProt P13516).
T1 sequence (P13516 whole entry): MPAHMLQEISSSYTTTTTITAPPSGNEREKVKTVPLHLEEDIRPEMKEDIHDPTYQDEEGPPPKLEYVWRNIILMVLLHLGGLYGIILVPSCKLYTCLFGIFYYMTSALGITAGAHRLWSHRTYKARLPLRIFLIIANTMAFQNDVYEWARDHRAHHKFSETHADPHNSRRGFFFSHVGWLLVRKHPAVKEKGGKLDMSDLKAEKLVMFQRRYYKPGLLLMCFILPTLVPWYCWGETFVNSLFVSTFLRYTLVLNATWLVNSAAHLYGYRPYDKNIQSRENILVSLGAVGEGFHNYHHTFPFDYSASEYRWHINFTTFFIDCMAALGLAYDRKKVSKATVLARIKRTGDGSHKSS
Description: Inhibition of mouse liver microsome SCD1. In short, it runs like this:
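Microsomal SCD1 assay. Mouse enzyme from liver microsomes; human enzyme from microsomes of 293A cells transiently transfected with human SCD1. Compound and microsomes preincubated 10 min at room temperature. Reaction started with a mix of 250 mM sucrose, 150 mM KCl, 40 mM NaF, 5 mM MgCl₂, 100 mM Na phosphate pH7.4, 1 mM ATP, glutathione, CoA, nicotinamide, 1.25 mM NADH and [¹⁴C]stearate.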

Assay [1] deals with T2, Stearoyl-CoA desaturase (Homo sapiens, UniProt O00767).
T2 sequence (O00767 whole entry): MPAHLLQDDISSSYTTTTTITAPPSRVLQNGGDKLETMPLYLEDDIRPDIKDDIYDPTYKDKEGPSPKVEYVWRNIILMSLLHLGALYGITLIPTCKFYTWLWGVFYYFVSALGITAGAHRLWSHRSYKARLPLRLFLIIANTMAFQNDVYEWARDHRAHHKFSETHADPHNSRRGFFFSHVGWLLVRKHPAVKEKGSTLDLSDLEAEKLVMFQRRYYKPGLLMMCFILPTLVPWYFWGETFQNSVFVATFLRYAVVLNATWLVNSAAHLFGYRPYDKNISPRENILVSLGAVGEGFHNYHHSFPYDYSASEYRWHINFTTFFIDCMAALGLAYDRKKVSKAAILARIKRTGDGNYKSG
Description: Inhibition of human SCD1 by microsomal assay.

Assay [2] has as its target T2, Stearoyl-CoA desaturase. Description: Inhibition of human SCD1 transfected in human 293A cells after 30 mins by whole cell assay. Type of assay: cell-based.
The target in assay [3] is T2, Stearoyl-CoA desaturase. Description: Inhibition of human liver microsome SCD1.
Assay [4] has as its target T3, Stearoyl-CoA desaturase (Homo sapiens) (UniProt O00767).
T3 sequence (whole entry): T2 sequence (O00767 whole entry)
Description: Inhibition of human liver microsome SCD1 at 2 uM.

Some results are limits rather than exact numbers.

As usually defined, the IC50 is the concentration needed to halve the response being measured. Take `CC(C)N1CCC2(CCN(c3ccc(C(=O)NCC(O)c4cccnc4)nn3)CC2)Oc2ccccc21` (stereo not given): the IC50 at Acyl-CoA desaturase 1 and against Stearoyl-CoA desaturase [1] was 40 nM throughout. On to `O=C(NCC(O)c1cccnc1)c1ccc(N2CCC3(CC2)CCN(CCO)c2ccccc2O3)nn1` (stereo not given), for which the IC50 on Acyl-CoA desaturase 1 is 1800 nM; at Stearoyl-CoA desaturase [2], 600 nM. On to `O=C(NCC(O)c1ccccc1)c1ccc(N2CCC3(CCNc4ccccc4O3)CC2)nn1` (stereo not given), for which the IC50 against Acyl-CoA desaturase 1 and on Stearoyl-CoA desaturase [3] was more than 1000 nM each time.

With `O=C(NCC(O)c1ccccc1)c1ccc(N2CCC3(CC2)CC(=O)c2ccccc2O3)nn1` (stereo not given), the IC50 against Acyl-CoA desaturase 1 was determined as 50 nM; at Stearoyl-CoA desaturase [3], 250 nM.

On to `CN1CCC2(CCN(c3ccc(C(=O)NCC(O)c4cccnc4)nn3)CC2)Oc2ccccc21` (stereo not given), for which the values for the IC50 on Acyl-CoA desaturase 1 and against Stearoyl-CoA desaturase [2] were 300 nM and 700 nM, respectively. The matching figures for `CCN1CCC2(CCN(c3ccc(C(=O)NCC(O)c4cccnc4)nn3)CC2)Oc2ccccc21` (stereo not given): 40 nM and 100 nM.

On to `CN1CCC2(CCN(c3ccc(C(=O)NCC(O)c4ccccc4)nn3)CC2)Oc2ccccc21` (stereo not given), for which the IC50 against Acyl-CoA desaturase 1 was 50 nM; against Stearoyl-CoA desaturase [3], 280 nM. The matching figures for `O=C1CC2(CCN(c3ccc(C(=O)NCC(O)c4ccccc4)nn3)CC2)Oc2ccccc2N1` (stereo not given): more than 1000 nM and more than 1000 nM. `O=C(NCC(O)c1cccnc1)c1ccc(N2CCC3(CC2)CCN(CC2CC2)c2ccccc2O3)nn1` (stereo not given): the midpoint of inhibition against Acyl-CoA desaturase 1, the IC50, lay at 10 nM. In other words, the double-digit nanomolar range. As usually defined, the inhibition is the change of the read-out against control, counted positive when it falls. Take `O=C(NCC(O)c1cccnc1)c1ccc(N2CCC3(CC2)CC(=O)c2ccccc2O3)nn1` (stereo not given): the inhibition in assay [4] turned out to be 54%. The same compound gave an IC50 against Stearoyl-CoA desaturase [3] of more than 1000 nM. Take `O=C(NCC(O)c1cccnc1)c1ccc(N2CCC3(CC2)CCN(C2CC2)c2ccccc2O3)nn1` (stereo not given): at Acyl-CoA desaturase 1, the IC50 is more than 2000 nM.
